For 19 molecules, viability, differential viability (reversal) and inhibition results are on record in PubChem BioAssay.

Each structure is given as a SMILES string. The source made the active and inactive calls.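 Rule for the calls, unless noted: active = viability at or below 30% in both replicate assays; inconclusive = viability at or below 30% in just one of the two assays; inactive = the rest.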

Experiment [1] in a line: HUVEC growth inhibition – cell-based, human, primary screen (AID 575).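 Note: 100% = median of untreated cell wells with 0.1% DMSO on each plate.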 The note with it: HUVEC proliferation, CellTiter-Glo luminescence, 72 h; at 10 µM; stronger effect = lower value. In short, it runs like this: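 Assay system: primary human umbilical vein endothelial cells / Buffer or medium: endothelial basal medium with 2% FBS plus growth supplements / Compound dosing: one dose, 10 µM final, 0.1% DMSO / Timing: 72 h treatment at 37 °C / Signal: CTG luminescence / Benchmarks: 32 DMSO-only cell-control wells (high), 32 MePR drug-control wells (low) per plate / Plate: collagen-coated 384-well format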

A short description of experiment [2]: H69AR cell proliferation blockers – human, duplicate replicates, primary screen (AID 580;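 active = viability at or under a set limit in both replicates, limit being median viability minus 3 SD, cut at about 48% in these data, passing the limit was not always enough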;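 note: 100% = mean luminescence of untreated wells and 0% = no signal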). The note with it: H69AR lung tumor cells viability, ATP luminescence, 72 h; at 10 µM; stronger effect = lower value.
Experiment [3] can be described thus: MRP1 drug-resistance reversers in H69AR cells – cell-based, doxorubicin co-treatment, pilot screen (AID 601;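 active = viability loss from added drug above about 55%, and viability with drug at most 40%, in both replicates, limit read from the data, passing the limit was not always enough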). The note with it: CellTiter-Glo, 72 h, at 10 µM; for differential viability (reversal): stronger effect = higher value.
Experiment [4] can be described thus: yeast transport mutant growth inhibition pilot in 384-well plates, post-Golgi transport modulator project (AID 636; in the data active = inhibition above about 31%). The note with it: absorbance 615 nm, about 18 h, stronger effect = higher value.
Experiment [5] in a line: growth suppression of yeast trafficking mutant, preliminary HTS, modulators of trafficking downstream of Golgi apparatus project, 1536-format plate, OD 615 nm (AID 637; in the data active = inhibition above about 30%). Particulars: yeast transport mutant growth, absorbance 615 nm, 18 h; stronger effect = higher value.
Setting [6] is: H69AR cells + 2 uM doxorubicin, measured here: viability with 2 uM doxorubicin, stronger effect = lower value.
[7] abbreviates: H69AR cells, compound alone cytotoxicity.

For orientation: viability means a read-out of living cells in per cent, often relative to untreated cells. Broadly, the inhibition is the drop in the measured response relative to a control, in per cent. Turning to `CCOc1ccc(N(C)S(=O)(=O)c2ccc3[nH]cc(C(=O)NCC4CCCO4)c(=O)c3c2)cc1` (stereo not drawn), the viability in experiment [1] was 73.7% (inactive); in experiment [2], 87.9% (inactive); in experiment [3] (setting [6]) it was 82.9%; in experiment [3] (setting [7]) it was 87.9%. In addition, in experiment [3] (H69AR cells + 2 uM doxorubicin), the differential viability (reversal) was 5.04% (inactive). Also, the values for the inhibition in experiment [4] and in experiment [5] were -2.86% (inactive) and -3.17% (inactive), respectively.

For `COc1ccc(C(=O)N2CCOCC2)cc1Br`, the viability in experiment [1] is 116% (inactive); in experiment [2] it was 101% (inactive); in experiment [3] (setting [6]) it was 95%; in experiment [3] (setting [7]), 101%. Also, the differential viability (reversal) in experiment [3] (H69AR cells + 2 uM doxorubicin) was 5.83% (inactive). Also, the inhibition was -2.24% (inactive) in experiment [4] and -4.92% (inactive) in experiment [5].

For `Cc1cc(C(F)(F)F)nc(SCC(=O)NC2=NC(=O)C(C)S2)n1` (stereo not drawn), the viability in experiment [1] was 96% (inactive); in experiment [2], 100% (inactive); in experiment [3] (setting [6]), 83.6%; in experiment [3] (setting [7]), 100%. In experiment [3] (H69AR cells + 2 uM doxorubicin), the differential viability (reversal) is 16.8% (inactive). In addition, the inhibition is -2.27% (inactive) in experiment [4] and -7.3% (inactive) in experiment [5].

As for `CCC(=O)N1CCc2cc(Br)cc(S(=O)(=O)C3(C(=O)OC)CC3)c21`, the viability in experiment [1] was 102% (inactive); in experiment [2], 90.8% (inactive); in experiment [3] (setting [6]), 82.6%; in experiment [3] (setting [7]) it was 90.8%. Besides, in experiment [3] (H69AR cells + 2 uM doxorubicin), the differential viability (reversal) was 8.17% (inactive). The inhibition is -1.82% (inactive) in experiment [4] and 0.79% (inactive) in experiment [5].

On to `Nc1nc(NC(=O)c2cccs2)nn1-c1ccccc1`, for which the viability in experiment [1] is 101% (inactive); in experiment [2] it was 94% (inactive); in experiment [3] (setting [6]), 86.7%; in experiment [3] (setting [7]) it was 94%. In addition, the differential viability (reversal) in experiment [3] (H69AR cells + 2 uM doxorubicin) is 7.31% (inactive). The inhibition in experiment [4] was -6.45% (inactive); in experiment [5], -4.29% (inactive).

Regarding `CCCC(=O)Nc1ccccc1NC(=O)CCC`, the viability in experiment [1] is 108% (inactive); in experiment [2], 96% (inactive); in experiment [3] (setting [6]), 88.8%; in experiment [3] (setting [7]), 96%. In experiment [3] (H69AR cells + 2 uM doxorubicin), the differential viability (reversal) is 7.25% (inactive). Moreover, the inhibition in experiment [4] was -2.24% (inactive); in experiment [5], -2.38% (inactive).

Consider `Cn1c(=O)[nH]c(=O)c2c1nc(NCCCn1ccnc1)n2Cc1cccc(Br)c1`, for which the viability in experiment [1] is 90.3% (inactive); in experiment [2], 81.7% (inactive); in experiment [3] (setting [6]) it was 73.6%; in experiment [3] (setting [7]) it was 81.7%. In experiment [3] (H69AR cells + 2 uM doxorubicin), the differential viability (reversal) was 8.09% (inactive). The results for the inhibition in experiment [4] and in experiment [5] were -5.47% (inactive) and 0.95% (inactive), respectively.

With `CCn1nccc1C(=O)Nc1nccs1`, the viability in experiment [1] was 104% (inactive); in experiment [2] it was 93.7% (inactive); in experiment [3] (setting [6]), 83.7%; in experiment [3] (setting [7]), 93.7%. In experiment [3] (H69AR cells + 2 uM doxorubicin), the differential viability (reversal) is 10% (inactive). Further, the values for the inhibition in experiment [4] and in experiment [5] were -4.34% (inactive) and 3.65% (inactive), respectively.

As for `CSc1nsc(SCC(=O)N2CCc3ccccc32)n1`, the viability in experiment [1] is 98.6% (inactive); in experiment [2] it was 96.8% (inactive); in experiment [3] (setting [6]), 92.2%; in experiment [3] (setting [7]), 96.8%. In addition, in experiment [3] (H69AR cells + 2 uM doxorubicin), the differential viability (reversal) was 4.61% (inactive). Besides, the inhibition in experiment [4] is -6.05% (inactive); in experiment [5] it was 3.33% (inactive).

In the case of `Cc1c(O)c(CN2CCCC(C)C2)cc2c3c(c(=O)oc12)CCC3` (stereo not drawn), the viability was 93.3% (inactive) in experiment [1], 83.1% (inactive) in experiment [2], 86.1% in experiment [3] (setting [6]) and 83.1% in experiment [3] (setting [7]). Besides, in experiment [3] (H69AR cells + 2 uM doxorubicin), the differential viability (reversal) is -2.96% (inactive). Moreover, the inhibition is -6.97% (inactive) in experiment [4] and -2.38% (inactive) in experiment [5].

Take `Nn1cnnc1SCC(=O)Nc1ccc2c(c1)OCCO2`: the viability was 97.5% (inactive) in experiment [1], 97.1% (inactive) in experiment [2], 98.2% in experiment [3] (setting [6]) and 97.1% in experiment [3] (setting [7]). For the same molecule, the differential viability (reversal) in experiment [3] (H69AR cells + 2 uM doxorubicin) is -1.08% (inactive). Also, the inhibition is -4.4% (inactive) in experiment [4] and 8.41% (inactive) in experiment [5].

On to `CS(=O)(=O)N1CCC(C(=O)NCCC2=CCCCC2)CC1`, for which the viability was 99.7% (inactive) in experiment [1], 99.9% (inactive) in experiment [2], 79.6% in experiment [3] (setting [6]) and 99.9% in experiment [3] (setting [7]). The differential viability (reversal) in experiment [3] (H69AR cells + 2 uM doxorubicin) is 20.4% (inactive). In addition, the values for the inhibition in experiment [4] and in experiment [5] were -5.73% (inactive) and -1.11% (inactive), respectively.

`COc1cc(OC)cc(-c2nc(N)n[nH]2)c1`: the viability is 97.8% (inactive) in experiment [1], 103% (inactive) in experiment [2], 97.3% in experiment [3] (setting [6]) and 103% in experiment [3] (setting [7]). In addition, the differential viability (reversal) in experiment [3] (H69AR cells + 2 uM doxorubicin) is 5.86% (inactive). Moreover, the inhibition was -6.4% (inactive) in experiment [4] and 2.06% (inactive) in experiment [5].

For `CCN(CC)CCN1C(=O)C(O)=C(C(=O)c2cccs2)C1c1ccc(C)o1` (stereo not drawn), the viability in experiment [1] was 98.7% (inactive); in experiment [2] it was 98.6% (inactive); in experiment [3] (setting [6]) it was 93.6%; in experiment [3] (setting [7]), 98.6%. Also, in experiment [3] (H69AR cells + 2 uM doxorubicin), the differential viability (reversal) was 5.08% (inactive). Further, the inhibition in experiment [4] is -4.13% (inactive); in experiment [5], -1.11% (inactive).

With `CN(CC(=O)Nc1ccccc1Cl)C(=O)COC(=O)CNC(=O)c1ccc(Br)o1`, the viability is 95.4% (inactive) in experiment [1], 104% (inactive) in experiment [2], 89.5% in experiment [3] (setting [6]) and 104% in experiment [3] (setting [7]). The differential viability (reversal) in experiment [3] (H69AR cells + 2 uM doxorubicin) is 14.3% (inactive). In addition, the inhibition in experiment [4] was 0.39% (inactive); in experiment [5], 5.4% (inactive).

Regarding `CC1(C)C2CCC1(CS(=O)(=O)NCc1ccc(C(=O)O)cc1)C(=O)C2` (stereo not drawn), the viability in experiment [1] was 103% (inactive); in experiment [2], 108% (inactive); in experiment [3] (setting [6]) it was 84.2%; in experiment [3] (setting [7]), 108%. The differential viability (reversal) in experiment [3] (H69AR cells + 2 uM doxorubicin) was 23.7% (inactive). The inhibition is -0.39% (inactive) in experiment [4] and 3.33% (inactive) in experiment [5].

`CCC(=O)Nc1ccc(NC(=O)CSc2nnnn2C(C)C)cc1`: the viability in experiment [1] is 111% (inactive); in experiment [2], 93% (inactive); in experiment [3] (setting [6]) it was 89.8%; in experiment [3] (setting [7]), 93%. Moreover, the differential viability (reversal) in experiment [3] (H69AR cells + 2 uM doxorubicin) is 3.14% (inactive). Moreover, the inhibition in experiment [4] was -3.82% (inactive); in experiment [5] it was 4.13% (inactive).

With `O=C(CN1CCOCC1)Nc1cccc(C(=O)Nc2cccc(C(F)(F)F)c2)c1`, the viability in experiment [1] is 95.5% (inactive); in experiment [2], 101% (inactive); in experiment [3] (setting [6]), 92.4%; in experiment [3] (setting [7]) it was 101%. The differential viability (reversal) in experiment [3] (H69AR cells + 2 uM doxorubicin) was 8.35% (inactive). The results for the inhibition in experiment [4] and in experiment [5] were -0.26% (inactive) and 0% (inactive), respectively.

For the molecule `Cn1c(=O)n(C)c2cc(NC(=O)C(F)(F)F)ccc21`, the viability in experiment [1] was 68.9% (inactive); in experiment [2], 97.4% (inactive); in experiment [3] (setting [6]) it was 85.8%; in experiment [3] (setting [7]), 97.4%. Besides, the differential viability (reversal) in experiment [3] (H69AR cells + 2 uM doxorubicin) was 11.6% (inactive). Besides, the inhibition is -0.92% (inactive) in experiment [4] and -7.94% (inactive) in experiment [5].
